Data published in ChEMBL document CHEMBL1208778, “Synthesis and anti-cancer activity of chalcone linked imidazolones” (2010).

Experiments:
Assay type in all cases: functional
U-251 = test: Growth inhibition of human U251 cells
Outline: (§1)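 Compounds that passed a preliminary screen were tested at five doses in the NCI (Bethesda) in vitro Anticancer Screen Program against a 53-line human tumour panel spanning leukemia, lung, colon, CNS, melanoma, ovarian, renal, prostate and breast. Growth inhibition is reported as GI50.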

MCF7 [1] = test: Cell cycle arrest in human MCF7 cells assessed as accumulation at G1 phase at 30 uM after 24 hrs by FACS analysis
Outline: (§2)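 MCF-7 cells were treated at 30 µM for 24 h alongside a DMSO control. Fractions in G0, G1, S and G2/M phases were measured by FACS, and values are means of three experiments.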

RXF 393 = test: Growth inhibition of human RXF393 cells
Outline: (§3)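 Five-dose testing was run within the NCI (Bethesda) in vitro Anticancer Screen Program on a panel of 53 human tumour cell lines from nine cancer types. Growth inhibition is reported as GI50.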

NCI-H460 = test: Growth inhibition of human NCI-H460 cells; outline: as §3
NCI-H23 = test: Growth inhibition of human NCI-H23 cells; outline: as §3
NCI/ADR-RES = test: Growth inhibition of human NCI/ADR-RES cells; outline: as §3
M14 = test: Growth inhibition of human M14 cells; outline: as §3
COLO 205 = test: Growth inhibition of human COLO205 cells; outline: as §3
SF-295 = test: Growth inhibition of human SF295 cells; outline: as §3
MCF7 [2] = test: Cell cycle arrest in human MCF7 cells assessed as accumulation at S phase at 10 uM after 24 hrs by FACS analysis
Outline: (§4)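 MCF-7 breast carcinoma cells were exposed to 10 µM test compound for 24 h, with DMSO as the vehicle control. Cell-cycle distribution was read by FACS as the percentage of cells in G0, G1, S and G2/M.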

TK-10 = test: Growth inhibition of human TK10 cells; outline: as §1
HCC 2998 = test: Growth inhibition of human HCC2998 cells; outline: as §3
A549 = test: Growth inhibition of human A549 cells; outline: as §3
HCT-15 = test: Growth inhibition of human HCT15 cells; outline: as §3
MCF7 [3] = test: Cell cycle arrest in human MCF7 cells assessed as accumulation at S phase at 30 uM after 24 hrs by FACS analysis; outline: as §2
MCF7 [4] = test: Cell cycle arrest in human MCF7 cells assessed as accumulation at G2/M phase at 30 uM after 24 hrs by FACS analysis; outline: as §2
[5] = Growth inhibition of human Hs 578T cells; outline: as §3
OVCAR-4 = test: Growth inhibition of human OVCAR4 cells; outline: as §3
MCF7 [6] = test: Cell cycle arrest in human MCF7 cells assessed as accumulation at G1 phase at 10 uM after 24 hrs by FACS analysis; outline: as §4
MCF7 [7] = test: Cell cycle arrest in human MCF7 cells assessed as accumulation at G2/M phase at 10 uM after 24 hrs by FACS analysis; outline: as §4
ACHN = test: Growth inhibition of human ACHN cells; outline: as §3
MDA-MB-231 = test: Growth inhibition of human MDA-MB-231 cells; outline: as §3
K562 = test: Growth inhibition of human K562 cells; outline: as §3
786-0 = test: Growth inhibition of human 786-0 cells; outline: as §3
A498 = test: Growth inhibition of human A498 cells; outline: as §3
NCI-H226 = test: Growth inhibition of human NCI-H226 cells; outline: as §3
KM12 = test: Growth inhibition of human KM12 cells; outline: as §3
SNB-19 = test: Growth inhibition of human SNB19 cells; outline: as §1
SK-MEL-28 = test: Growth inhibition of human SK-MEL-28 cells; outline: as §3
HCT-116 = test: Growth inhibition of human HCT116 cells; outline: as §3
OVCAR-8 = test: Growth inhibition of human OVCAR8 cells; outline: as §3
NCI-H522 = test: Growth inhibition of human NCI-H522 cells; outline: as §3
MCF7 [8] = test: Cell cycle arrest in human MCF7 cells assessed as accumulation at G0 phase at 30 uM after 24 hrs by FACS analysis; outline: as §2
CAKI-1 = test: Growth inhibition of human Caki1 cells; outline: as §3
SF-539 = test: Growth inhibition of human SF539 cells; outline: as §3
MCF7 [9] = test: Growth inhibition of human MCF7 cells; outline: as §3
BT-549 = test: Growth inhibition of human BT549 cells; outline: as §3
SN12C = test: Growth inhibition of human SN12C cells; outline: as §1
HOP-62 = test: Growth inhibition of human HOP62 cells; outline: as §3
SK-OV-3 = test: Growth inhibition of human SKOV3 cells; outline: as §1
NCI-H322M = test: Growth inhibition of human NCI-H322M cells; outline: as §3
SK-MEL-2 = test: Growth inhibition of human SK-MEL-2 cells; outline: as §3
OVCAR-5 = test: Growth inhibition of human OVCAR5 cells; outline: as §3
OVCAR-3 = test: Growth inhibition of human OVCAR-3 cells; outline: as §3
SF-268 = test: Growth inhibition of human SF268 cells; outline: as §3
HOP-92 = test: Growth inhibition of human HOP92 cells; outline: as §3
EKVX = test: Growth inhibition of human EKVX cells; outline: as §3
MCF7 [10] = test: Cell cycle arrest in human MCF7 cells assessed as accumulation at G0 phase at 10 uM after 24 hrs by FACS analysis; outline: as §4
HT-29 = test: Growth inhibition of human HT-29 cells; outline: as §3
UACC-62 = test: Growth inhibition of human UACC62 cells; outline: as §1
LOX IMVI = test: Growth inhibition of human LOXIMVI cells; outline: as §3
T47D = test: Growth inhibition of human T47D cells; outline: as §1
UACC-257 = test: Growth inhibition of human UACC257 cells; outline: as §1
PC-3 = test: Growth inhibition of human PC3 cells; outline: as §3
SW-620 = test: Growth inhibition of human SW620 cells; outline: as §1
[11] = Growth inhibition of human RPMI8266 cells; outline: as §3
SK-MEL-5 = test: Growth inhibition of human SK-MEL-5 cells; outline: as §3
UO-31 = test: Growth inhibition of human UO31 cells; outline: as §1
Malme-3M = test: Growth inhibition of human MALME-3M cells; outline: as §3
SNB-75 = test: Growth inhibition of human SNB75 cells; outline: as §1
MDA-MB-435 = test: Growth inhibition of human MDA-MB-435 cells; outline: as §3

COc1cc(/C=C/C(=O)c2cccc(-n3cc(-c4ccccc4)[nH]c3=O)c2)cc(OC)c1OC
GI50 (U-251): 630 nM
Activity (MCF7 [1]): 39.08%
GI50 (RXF 393): 1710 nM
GI50 (NCI-H460): 1400 nM
GI50 (NCI-H23): 1430 nM
GI50 (NCI/ADR-RES): 1100 nM
GI50 (M14): 1350 nM
GI50 (COLO 205): 1510 nM
GI50 (SF-295): 1900 nM
Activity (MCF7 [2]): 17.5%
GI50 (TK-10): 3020 nM
GI50 (HCC 2998): 1260 nM
GI50 (A549): 4030 nM
GI50 (HCT-15): 1130 nM
Activity (MCF7 [3]): 5.6%
Activity (MCF7 [4]): 3.02%
GI50 [5]: 3410 nM
GI50 (OVCAR-4): 1880 nM
Activity (MCF7 [6]): 54.85%
Activity (MCF7 [7]): 19.46%
GI50 (ACHN): 1600 nM
GI50 (MDA-MB-231): 2170 nM
GI50 (K562): 500 nM
GI50 (786-0): 1380 nM
GI50 (A498): 2650 nM
GI50 (NCI-H226): 14600 nM
GI50 (KM12): 1370 nM
GI50 (SNB-19): 2350 nM
GI50 (SK-MEL-28): 1740 nM
GI50 (HCT-116): 330 nM
GI50 (OVCAR-8): 1620 nM
GI50 (NCI-H522): 950 nM
Activity (MCF7 [8]): 52.34%
GI50 (CAKI-1): 1750 nM
GI50 (SF-539): 1680 nM
GI50 (MCF7 [9]): 310 nM
GI50 (BT-549): 1930 nM
GI50 (SN12C): 2090 nM
GI50 (HOP-62): 4120 nM
GI50 (SK-OV-3): 3270 nM
GI50 (NCI-H322M): 2020 nM
GI50 (SK-MEL-2): 2060 nM
GI50 (OVCAR-5): 1880 nM
GI50 (OVCAR-3): 1230 nM
GI50 (SF-268): 1920 nM
GI50 (HOP-92): 10800 nM
GI50 (EKVX): 2300 nM
Activity (MCF7 [10]): 8.19%
GI50 (HT-29): 660 nM
GI50 (UACC-62): 1520 nM
GI50 (LOX IMVI): 480 nM
GI50 (T47D): 2190 nM
GI50 (UACC-257): 1520 nM
GI50 (PC-3): 3260 nM
GI50 (SW-620): 390 nM
GI50 [11]: 620 nM
GI50 (SK-MEL-5): 1400 nM
GI50 (UO-31): 1510 nM
GI50 (Malme-3M): 1310 nM
GI50 (SNB-75): 4470 nM
GI50 (MDA-MB-435): 1200 nM
